According to ChEMBL document CHEMBL3868583, “6-Aryl substituted 4-(4-cyanomethyl) phenylamino quinazolines as a new class of isoform-selective PI3K-alpha inhibitors” (Eur J Med Chem, 2016):
Converted amounts (≈) assume the structure as drawn.

Columns and labels:
[1] = Cytotoxicity against human FR2 cells assessed as cell growth inhibition after 48 hrs by MTT assay; assay type: toxicity, cell-based
Homo sapiens [2] = organism: Homo sapiens; experiment: Selectivity ratio of IC50 for PI3Kbeta (unknown origin) to IC50 for PI3Kalpha (unknown origin)
[3] = Thermodynamic equilibrium solubility of compound in simulated gastric fluid up to 300 ug after 4 hrs by UV absorbance method; assay type: ADME; settings: read-out: Therm_solubility
Outline: (§1)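 Methanol stock evaporated in wells to give 1–300 µg solid; 200 µl medium (water, PBS, SGF or SIF) added, shaken 300 rpm 4 h at 25 ± 1 °C, equilibrated overnight, centrifuged; supernatant UV absorbance at λmax; saturation point from concentration–absorbance curve; triplicate.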

CYP2C19 = CYP2C19 (Homo sapiens, UniProt P33261); experiment: Inhibition of human CYP2C19 at 10 uM after 10 mins by fluorescence assay; assay type: ADME
CYP2C19, sequence (P33261 whole entry): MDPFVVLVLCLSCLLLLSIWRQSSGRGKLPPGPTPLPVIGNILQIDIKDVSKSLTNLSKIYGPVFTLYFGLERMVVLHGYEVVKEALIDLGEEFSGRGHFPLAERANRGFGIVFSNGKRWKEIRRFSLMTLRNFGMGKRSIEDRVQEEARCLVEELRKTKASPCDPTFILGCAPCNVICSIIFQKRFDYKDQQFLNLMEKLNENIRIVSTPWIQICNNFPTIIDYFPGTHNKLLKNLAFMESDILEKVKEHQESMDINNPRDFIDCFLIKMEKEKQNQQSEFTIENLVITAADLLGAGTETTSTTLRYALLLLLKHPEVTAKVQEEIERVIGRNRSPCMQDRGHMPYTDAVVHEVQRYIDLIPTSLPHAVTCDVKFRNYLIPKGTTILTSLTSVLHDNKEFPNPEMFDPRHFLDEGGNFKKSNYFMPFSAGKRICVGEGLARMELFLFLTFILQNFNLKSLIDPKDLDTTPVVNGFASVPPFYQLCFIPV

CYP3A4 = CYP3A4 (Homo sapiens, UniProt P08684); experiment: Inhibition of human CYP3A4 at 10 uM after 10 mins by fluorescence assay; assay type: ADME
CYP3A4, sequence (P08684 whole entry): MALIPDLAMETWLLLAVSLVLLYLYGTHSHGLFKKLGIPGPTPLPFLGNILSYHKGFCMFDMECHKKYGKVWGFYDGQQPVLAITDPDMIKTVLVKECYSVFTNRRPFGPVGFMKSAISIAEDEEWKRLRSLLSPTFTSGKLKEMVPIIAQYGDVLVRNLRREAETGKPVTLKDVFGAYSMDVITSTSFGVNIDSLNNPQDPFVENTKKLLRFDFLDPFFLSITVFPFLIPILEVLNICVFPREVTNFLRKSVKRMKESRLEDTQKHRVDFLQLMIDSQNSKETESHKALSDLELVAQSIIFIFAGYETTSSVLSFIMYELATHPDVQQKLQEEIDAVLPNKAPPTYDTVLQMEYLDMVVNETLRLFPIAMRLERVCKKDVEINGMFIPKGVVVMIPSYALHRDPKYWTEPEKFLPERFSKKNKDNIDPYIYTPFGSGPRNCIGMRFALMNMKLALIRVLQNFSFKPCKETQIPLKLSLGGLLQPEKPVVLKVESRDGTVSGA

[4] = Cytotoxicity against HGF cells assessed as cell growth inhibition after 48 hrs by MTT assay; assay type: toxicity, cell-based; settings: human
[5] = biological target: Phosphatidylinositol 4,5-bisphosphate 3-kinase catalytic subunit alpha isoform (Homo sapiens, UniProt P42336); experiment: Inhibition of PI3Kalpha (unknown origin) using diC8 PIP2 as substrate at 0.5 uM after 80 mins by ADP-glo assay
Phosphatidylinositol 4,5-bisphosphate 3-kinase catalytic subunit alpha isoform, sequence (P42336 whole entry, canonical isoform): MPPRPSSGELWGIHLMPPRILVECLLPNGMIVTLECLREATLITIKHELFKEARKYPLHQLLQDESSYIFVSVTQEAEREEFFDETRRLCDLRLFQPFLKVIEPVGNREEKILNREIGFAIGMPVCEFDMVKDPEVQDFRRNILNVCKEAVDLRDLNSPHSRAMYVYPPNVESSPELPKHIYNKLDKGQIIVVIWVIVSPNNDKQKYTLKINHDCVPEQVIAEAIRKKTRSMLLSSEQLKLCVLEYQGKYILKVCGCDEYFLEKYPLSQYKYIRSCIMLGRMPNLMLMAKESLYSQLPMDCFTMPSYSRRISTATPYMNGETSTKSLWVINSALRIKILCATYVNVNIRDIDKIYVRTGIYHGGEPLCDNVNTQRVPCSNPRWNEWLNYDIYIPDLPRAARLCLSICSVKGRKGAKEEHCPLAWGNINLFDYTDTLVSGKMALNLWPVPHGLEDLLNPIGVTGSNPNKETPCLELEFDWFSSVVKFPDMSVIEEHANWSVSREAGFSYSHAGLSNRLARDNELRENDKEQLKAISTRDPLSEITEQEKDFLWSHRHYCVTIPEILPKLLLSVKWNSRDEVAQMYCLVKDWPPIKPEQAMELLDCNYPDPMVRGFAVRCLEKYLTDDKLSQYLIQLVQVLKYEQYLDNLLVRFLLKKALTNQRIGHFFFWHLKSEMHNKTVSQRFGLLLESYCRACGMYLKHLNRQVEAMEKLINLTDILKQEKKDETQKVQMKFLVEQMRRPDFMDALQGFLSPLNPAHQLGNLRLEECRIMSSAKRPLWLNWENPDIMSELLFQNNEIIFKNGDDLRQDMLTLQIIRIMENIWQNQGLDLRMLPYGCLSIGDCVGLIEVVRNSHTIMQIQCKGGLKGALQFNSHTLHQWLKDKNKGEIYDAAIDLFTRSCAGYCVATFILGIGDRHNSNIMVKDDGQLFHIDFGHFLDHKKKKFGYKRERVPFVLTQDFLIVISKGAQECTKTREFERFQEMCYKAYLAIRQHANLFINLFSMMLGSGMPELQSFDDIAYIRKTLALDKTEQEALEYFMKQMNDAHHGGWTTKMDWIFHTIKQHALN

MCF7 [6] = experiment: Induction of cell cycle arrest in human MCF7 cells assessed as apoptotic cells at 30 uM after 24 hrs by propidium iodide-staining based FACS analysis (reference value: 8 %); assay type: functional
Outline: (§2)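 MCF-7 or PC-3 cells treated at indicated concentrations for 24 h, pelleted, PBS-washed, fixed in ice-cold 70% ethanol overnight at 4 °C. RNase 0.2 mg/mL 1 h at 37 °C, propidium iodide 10 µg/mL 30 min dark. 10,000 events (FL2-A vs FL2-W) by flow cytometry; fractions in apoptosis/sub-G1, G1, S, G2-M.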

[7] = Cytotoxicity against human A375 cells assessed as cell growth inhibition after 48 hrs by MTT assay; assay type: functional; settings: A-375, 48 h
Outline: (§3)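 MTT assay: 3 × 10^3 cells/well seeded, compounds added after 24 h at final […], 48 h exposure. MTT (2.5 mg/mL in PBS) added, formazan dissolved in DMSO, absorbance 570 nm. Viability as % of untreated; three independent experiments, mean ± SD.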

CYP2C9 = CYP2C9 (Homo sapiens, UniProt P11712); experiment: Inhibition of human CYP2C9 at 10 uM after 10 mins by fluorescence assay; assay type: ADME
CYP2C9, sequence (P11712 whole entry): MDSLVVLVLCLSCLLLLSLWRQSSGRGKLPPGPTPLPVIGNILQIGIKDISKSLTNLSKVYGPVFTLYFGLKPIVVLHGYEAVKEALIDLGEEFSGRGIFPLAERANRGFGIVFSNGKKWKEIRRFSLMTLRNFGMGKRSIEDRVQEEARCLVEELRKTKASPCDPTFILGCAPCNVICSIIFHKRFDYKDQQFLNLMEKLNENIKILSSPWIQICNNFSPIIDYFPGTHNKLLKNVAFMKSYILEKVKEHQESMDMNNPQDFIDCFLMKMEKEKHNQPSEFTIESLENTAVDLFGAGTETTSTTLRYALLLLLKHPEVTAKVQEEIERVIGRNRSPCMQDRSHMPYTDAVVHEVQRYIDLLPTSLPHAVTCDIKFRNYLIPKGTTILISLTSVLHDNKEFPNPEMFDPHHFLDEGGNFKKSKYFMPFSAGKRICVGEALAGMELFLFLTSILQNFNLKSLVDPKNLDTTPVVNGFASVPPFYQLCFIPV

Mus musculus [8] = experiment: Toxicity in Swiss mouse implanted with Swiss mouse EAT cells assessed as body weight at 15 mg/kg, ip administered for 1 to 9 days measured on day 1 (reference value: 21.6 g); assay type: organism-based; settings: in vivo
Mus musculus [9] = experiment: Toxicity in Swiss mouse implanted with Swiss mouse EAT cells assessed as body weight at 15 mg/kg, ip administered for 1 to 9 days measured on day 5 (reference value: 22.6 g); assay type: organism-based; settings: in vivo
CYP2D6 = CYP2D6 (Homo sapiens, UniProt P10635); experiment: Inhibition of human CYP2D6 at 10 uM after 10 mins by fluorescence assay; assay type: ADME
CYP2D6, sequence (P10635 whole entry): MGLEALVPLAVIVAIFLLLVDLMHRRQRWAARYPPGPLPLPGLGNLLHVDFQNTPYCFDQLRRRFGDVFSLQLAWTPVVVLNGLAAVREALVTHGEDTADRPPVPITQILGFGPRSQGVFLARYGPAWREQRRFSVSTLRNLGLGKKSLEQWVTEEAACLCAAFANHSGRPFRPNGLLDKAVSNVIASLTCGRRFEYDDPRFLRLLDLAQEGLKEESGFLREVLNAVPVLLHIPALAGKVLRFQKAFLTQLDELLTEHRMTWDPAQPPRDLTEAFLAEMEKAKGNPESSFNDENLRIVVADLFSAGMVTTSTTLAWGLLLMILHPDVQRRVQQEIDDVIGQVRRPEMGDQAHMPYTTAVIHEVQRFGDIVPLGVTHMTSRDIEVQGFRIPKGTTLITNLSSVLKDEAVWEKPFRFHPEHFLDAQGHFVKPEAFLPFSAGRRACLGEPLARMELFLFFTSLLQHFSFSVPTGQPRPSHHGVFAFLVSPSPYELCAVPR

CYP1A2 = biological target: T1, CYP1A2 (Homo sapiens, UniProt P05177); experiment: Inhibition of human CYP1A2 at 10 uM after 10 mins by fluorescence assay; assay type: ADME
T1 sequence (P05177 whole entry): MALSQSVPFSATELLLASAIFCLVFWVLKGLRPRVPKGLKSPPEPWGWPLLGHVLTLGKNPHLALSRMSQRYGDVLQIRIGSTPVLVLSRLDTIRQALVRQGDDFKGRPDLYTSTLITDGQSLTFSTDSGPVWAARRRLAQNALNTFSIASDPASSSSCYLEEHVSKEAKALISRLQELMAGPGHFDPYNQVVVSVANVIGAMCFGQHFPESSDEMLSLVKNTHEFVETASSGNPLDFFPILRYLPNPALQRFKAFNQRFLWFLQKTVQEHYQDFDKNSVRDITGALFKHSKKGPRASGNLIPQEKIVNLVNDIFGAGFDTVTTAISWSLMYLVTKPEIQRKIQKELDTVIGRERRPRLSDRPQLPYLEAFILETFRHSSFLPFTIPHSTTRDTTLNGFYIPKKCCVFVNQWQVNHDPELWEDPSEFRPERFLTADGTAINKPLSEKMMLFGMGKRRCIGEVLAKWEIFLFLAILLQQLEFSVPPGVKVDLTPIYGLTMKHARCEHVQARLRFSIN

[10] = Cytotoxicity against human HL60 cells assessed as cell growth inhibition after 48 hrs by MTT assay; assay type: functional; settings: HL-60, 48 h; outline: as §3
MCF7 [11] = experiment: Induction of cell cycle arrest in human MCF7 cells assessed as accumulation at G2 phase at 30 uM after 24 hrs by propidium iodide-staining based FACS analysis (reference value: 20 %); assay type: functional; outline: as §2
[12] = Cytotoxicity against human MCF7 cells assessed as cell growth inhibition after 48 hrs by MTT assay; assay type: functional; settings: MCF7, 48 h; outline: as §3
[13] = Thermodynamic equilibrium solubility of compound in simulated intestinal fluid up to 300 ug after 4 hrs by UV absorbance method; assay type: ADME; settings: read-out: Therm_solubility; outline: as §1
[14] = Cytotoxicity against HEK293 cells assessed as cell growth inhibition after 48 hrs by MTT assay; assay type: toxicity, cell-based; settings: human
[15] = Thermodynamic equilibrium solubility of compound in PBS up to 300 ug after 4 hrs by UV absorbance method; assay type: physicochemical; settings: read-out: Therm_solubility; outline: as §1
PC-3 = experiment: Induction of cell cycle arrest in human PC3 cells assessed as accumulation at subG1 phase after 24 hrs by propidium iodide-staining based FACS analysis; assay type: functional
Outline: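 PC-3 cells exposed 24 h at indicated concentrations, pelleted, fixed overnight in ice-cold 70% ethanol at 4 °C, RNase 0.2 mg/mL at 37 °C 1 h, propidium iodide 10 µg/mL 30 min in dark; 10,000 events acquired (FL2-A vs FL2-W); DNA histograms modelled for apoptotic (sub-G1), G1, S and G2-M fractions.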

[16] = Thermodynamic equilibrium solubility of compound in water up to 300 ug after 4 hrs by UV absorbance method; assay type: physicochemical; settings: read-out: Therm_solubility; outline: as §1
[17] = Cytotoxicity against human PC3 cells assessed as cell growth inhibition after 48 hrs by MTT assay; assay type: functional; settings: PC-3, 48 h; outline: as §3
[18] = Cytotoxicity against human PANC1 cells assessed as cell growth inhibition after 48 hrs by MTT assay; assay type: functional; settings: PANC-1, 48 h; outline: as §3
[19] = Efflux ratio of permeability in human Caco2 cells after 90 mins by LC-MS/MS analysis; assay type: ADME, cell-based; settings: Caco-2
Outline: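 Caco-2 monolayers grown 21 days (TEER >500). Compound in HBSS with 10 mM HEPES dosed to the apical chamber, and in a repeat run to the basolateral chamber. Both chambers sampled at 0 and 90 min at 37 °C. Analysis by LC-MS/MS.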

Homo sapiens [20] = organism: Homo sapiens; experiment: Selectivity ratio of IC50 for PI3Kdelta (unknown origin) to IC50 for PI3Kalpha (unknown origin)
MCF7 [21] = experiment: Induction of cell cycle arrest in human MCF7 cells assessed as accumulation at subG1 phase after 24 hrs by propidium iodide-staining based FACS analysis; assay type: functional; outline: as §2
Homo sapiens [22] = organism: Homo sapiens; experiment: Selectivity ratio of IC50 for PI3Kgamma (unknown origin) to IC50 for PI3Kalpha (unknown origin)

Compound | GI50 at 48 h [1] | Ratio IC50 (Homo sapiens [2]) | solubility thermodynamic at 4 h [3] | inhibition at 10 min, 10 µM (CYP2C19) | inhibition at 10 min, 10 µM (CYP3A4) | GI50 at 48 h [4] | inhibition [5] | GI50 [7] | inhibition at 10 min, 10 µM (CYP2C9) | inhibition at 10 min, 10 µM (CYP2D6) | inhibition at 10 min, 10 µM (CYP1A2) | GI50 [10] | GI50 [12] | solubility thermodynamic at 4 h [13] | GI50 at 48 h [14] | solubility thermodynamic at 4 h [15] | Activity (PC-3) | solubility thermodynamic at 4 h [16] | GI50 [17] | GI50 [18] | further results
N#CCc1ccc(Nc2ncnc3ccc(-c4ccc5[nH]ccc5c4)cc23)cc1 | > 50 µM | > 49.7 | 80 µg/mL (≈ 213 µM) | 10% | 51% | > 50 µM | 47.5% | 31 µM | 88% | 29% | 30% | 18 µM | 7 µM | 5 µg/mL (≈ 13.3 µM) | > 50 µM | 10 µg/mL (≈ 26.6 µM) | Dose-dependent effect | 10 µg/mL (≈ 26.6 µM) | 24 µM | 16 µM | Activity (MCF7 [6]): 37%; Activity (Mus musculus [8]): 19.85 g; Activity (Mus musculus [9]): 20 g; Activity (MCF7 [11]): 4%; efflux ratio at 1.5 h [19]: 1.3; Ratio IC50 (Homo sapiens [20]): > 49.7; Activity (MCF7 [21]): Dose-dependent effect; Ratio IC50 (Homo sapiens [22]): 3.7
N#CCc1ccc(Nc2ncnc3ccc(-c4cncc5ccccc45)cc23)cc1 | > 50 µM | > 133 | 800 µg/mL (≈ 2060 µM) | 34% | 27% | > 50 µM | 48.8% | 12 µM | 87% | -35% | 72% | 10 µM | 12 µM | 1 µg/mL (≈ 2.58 µM) | > 50 µM | 1 µg/mL (≈ 2.58 µM) | Dose-dependent effect | 1 µg/mL (≈ 2.58 µM) | 9 µM | 9 µM | efflux ratio at 1.5 h [19]: 1.2; Ratio IC50 (Homo sapiens [20]): 5.9; Activity (MCF7 [21]): Dose-dependent effect; Ratio IC50 (Homo sapiens [22]): 56
